Several values for one entry are separate records, joined by “and”; a condition that tells them apart may be missing. Identical values can stand only once.
Columns and labels:
Settings in all cases: in vivo
[1] = system: Canis familiaris; assay: The biodistribution of the [131I]-labeled compound in dog (mass= 5.7 kg), 2 hr after intravenous injection was evaluated in cerebellum (ID.kg/g); assay type: ADME, organism-based, Canis lupus familiaris
Outline: (§1)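 One female dog (5.7 kg) premedicated im with acepromazine maleate, then anesthetized iv with sodium nembutal/saline (1:1). Given 1.0 mCi iv of ¹³¹I-labeled agent. Killed 2 h post-dose with iv nembutal. Tissues excised, weighed and counted; blood, fat and muscle masses estimated as 7.5%, 27.5% and 40% of body weight. Expressed as % ID/organ and % ID·kg/g.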

[2] = system: Canis familiaris; assay: The biodistribution of the [131I]-labeled compound in dog (mass= 5.7 kg), 2 hr after intravenous injection was evaluated in heart; assay type: ADME, organism-based, Canis lupus familiaris; outline: as §1
[3] = system: Rattus norvegicus; assay: The biodistribution of the [125I]-labeled compound in rats after intravenous injection was evaluated in adrenal at 1.00 hrs; value ranges from 0.80-1.14 (ID.kg/g); assay type: ADME, organism-based
Outline: (§2)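 Male Sprague-Dawley rats (250–300 g) under ether anesthesia were given an iv injection of no-carrier-added 125I-labelled agent (10–15 μCi in 0.1 mL saline). The agent was iodinated with chloramine-T in acetate buffer and purified by C-18 HPLC. Groups of N = 3 were killed at 0.25, 1 and 4 h. Blood and tissues were weighed and γ-counted. Values are % ID·kg/g, mean (range).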

[4] = system: Rattus norvegicus; assay: The biodistribution of the [125I]-labeled compound in rats after intravenous injection was evaluated in blood at 1.00 hrs (ID.kg/g); assay type: ADME, organism-based; outline: as §2
[5] = system: Rattus norvegicus; assay: The biodistribution of the [125I]-labeled compound in rats after intravenous injection was evaluated in heart at 0.25 hrs; value ranges from 0.26-0.32 (ID.kg/g); assay type: ADME, organism-based; outline: as §2
[6] = system: Canis familiaris; assay: The biodistribution of the [131I]-labeled compound in dog (mass= 5.7 kg), 2 hr after intravenous injection was evaluated in liver (ID.kg/g); assay type: ADME, organism-based, Canis lupus familiaris; outline: as §1
[7] = system: Canis familiaris; assay: The biodistribution of the [131I]-labeled compound in dog (mass= 5.7 kg), 2 hr after intravenous injection was evaluated in lung (ID.kg/g); assay type: ADME, organism-based, Canis lupus familiaris; outline: as §1
[8] = system: Rattus norvegicus; assay: The biodistribution of the [125I]-labeled compound in rats after intravenous injection was evaluated in brain at 1.00 hrs (ID.kg/g); assay type: ADME, organism-based; outline: as §2
[9] = system: Rattus norvegicus; assay: The biodistribution of the [125I]-labeled compound in rats after intravenous injection was evaluated in kidney at 1.00 hrs; value ranges from 0.52-0.61 (ID.kg/g); assay type: ADME, organism-based
Outline: (§3)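 Male Sprague-Dawley rats (250–300 g), under ether anesthesia, given 10–15 μCi of the NCA ¹²⁵I-labeled agent iv in 0.1 mL saline. Groups of N = 3 were killed at 0.25, 1 or 4 h. Blood and tissues were removed, weighed and counted in a γ-well scintillation counter. Values are mean % ID·kg/g (range).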

[10] = system: Rattus norvegicus; assay: The biodistribution of the [125I]-labeled compound in rats after intravenous injection was evaluated in kidney at 4.00 hrs; value ranges from 0.32-0.42 (ID.kg/g); assay type: ADME, organism-based; outline: as §3
[11] = system: Rattus norvegicus; assay: The biodistribution of the [125I]-labeled compound in rats after intravenous injection was evaluated in liver at 0.25 hr; value ranges from 0.27-0.39 (ID.kg/g); assay type: ADME, organism-based; outline: as §3
[12] = system: Rattus norvegicus; assay: The biodistribution of the [125I]-labeled compound in rats after intravenous injection was evaluated in heart at 4.00 hrs; value ranges from 0.11-0.15 (ID.kg/g); assay type: ADME, organism-based; outline: as §3
[13] = system: Canis familiaris; assay: The biodistribution of the [131I]-labeled compound in dog (mass= 5.7 kg), 2 hr after intravenous injection was evaluated in adrenal (ID.kg/g); assay type: ADME, organism-based, Canis lupus familiaris; outline: as §1
[14] = system: Rattus norvegicus; assay: The biodistribution of the [125I]-labeled compound in rats after intravenous injection was evaluated in adrenal at 0.25 hrs; value ranges from 1.43-1.71 (ID.kg/g); assay type: ADME, organism-based; outline: as §2

Compound `CCCCN1CCN(c2ccc(I)cc2)CC1` has a Biodistribution [1] of 0.165%, a Biodistribution [2] of 0.182% and a Biodistribution [3] of 1.14%. For the same compound, the Biodistribution [4] was 0.01 % ID·kg/g, the Biodistribution [5] was 0.32% and the Biodistribution [6] was 6.68% and 1.88%. The Biodistribution [7] was 1.287% and 0.143%, the Biodistribution [8] was 0.28% and the Biodistribution [9] was 0.61%. For the same compound, the Biodistribution [10] was 0.42%, the Biodistribution [11] was 0.39% and the Biodistribution [12] was 0.15%. For the same compound, the Biodistribution [13] was 0.121% and 0.633% and the Biodistribution [14] was 1.71%.

Source: ChEMBL document CHEMBL1123589, “Phenylpiperazine-based radiopharmaceuticals for brain imaging. 3. Synthesis and evaluation of radioiodinated 1-alkyl-4-phenylpiperazines” (J Med Chem, 1987)
